ABCB1 block – human ABCB1 inhibition, ABCG2 as counter-screen; P08183; CCRF-Adr cells, JC-1 efflux, flow cytometry; inhibition, % at 6.6 µM; actives 0.067% (n = 190,000); AID 1326; in the data active = inhibition above about 40%;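 note: 0% = vehicle and 100% = reference inhibitor; higher value means more JC-1 retained so stronger ABCB1 efflux block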
Target sequence (P08183 whole entry, looked up): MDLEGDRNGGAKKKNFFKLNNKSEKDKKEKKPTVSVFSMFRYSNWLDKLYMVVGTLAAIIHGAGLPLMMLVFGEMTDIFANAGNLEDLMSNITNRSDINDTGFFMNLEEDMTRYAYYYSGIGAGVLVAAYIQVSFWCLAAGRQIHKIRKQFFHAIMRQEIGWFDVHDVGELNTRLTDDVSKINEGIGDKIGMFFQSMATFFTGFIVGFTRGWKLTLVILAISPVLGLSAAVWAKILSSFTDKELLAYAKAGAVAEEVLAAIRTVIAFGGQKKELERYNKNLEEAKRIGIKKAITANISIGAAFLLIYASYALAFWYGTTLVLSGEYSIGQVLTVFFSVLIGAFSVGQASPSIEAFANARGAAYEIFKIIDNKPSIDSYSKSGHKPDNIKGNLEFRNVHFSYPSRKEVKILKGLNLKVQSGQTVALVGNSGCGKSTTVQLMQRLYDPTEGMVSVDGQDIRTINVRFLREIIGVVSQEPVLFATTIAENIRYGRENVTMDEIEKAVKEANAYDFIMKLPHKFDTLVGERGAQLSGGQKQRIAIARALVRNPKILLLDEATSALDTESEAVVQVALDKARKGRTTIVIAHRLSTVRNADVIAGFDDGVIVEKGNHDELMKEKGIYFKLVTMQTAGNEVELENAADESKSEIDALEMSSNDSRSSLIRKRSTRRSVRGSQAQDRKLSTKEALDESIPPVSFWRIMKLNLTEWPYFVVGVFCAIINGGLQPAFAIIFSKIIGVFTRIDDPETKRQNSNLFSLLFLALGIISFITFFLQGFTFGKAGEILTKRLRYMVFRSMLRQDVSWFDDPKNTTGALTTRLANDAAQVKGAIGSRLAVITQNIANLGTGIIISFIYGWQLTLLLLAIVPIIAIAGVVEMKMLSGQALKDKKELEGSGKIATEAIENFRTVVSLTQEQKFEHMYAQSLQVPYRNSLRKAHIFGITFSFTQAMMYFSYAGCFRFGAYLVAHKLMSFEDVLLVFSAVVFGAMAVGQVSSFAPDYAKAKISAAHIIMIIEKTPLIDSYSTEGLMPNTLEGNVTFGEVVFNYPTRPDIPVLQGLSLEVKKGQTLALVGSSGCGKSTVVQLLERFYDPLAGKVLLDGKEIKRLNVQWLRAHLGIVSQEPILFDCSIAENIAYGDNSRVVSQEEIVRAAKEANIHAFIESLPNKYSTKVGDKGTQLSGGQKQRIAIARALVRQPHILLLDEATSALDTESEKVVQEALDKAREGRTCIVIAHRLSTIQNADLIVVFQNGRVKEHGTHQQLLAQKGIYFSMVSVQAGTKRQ
Lmaj promast – reduces viability of Leishmania major promastigotes. inhibition, % at 10 µM. actives 9% (n = 200,000). resazurin fluorescence viability;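 note: promastigotes grown with compound for 44 hours at 28 °C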
GSH fluor – GSH bead compound fluorescence profile. GSH beads flow cytometry, compound fluorescence 488/530 nm; stronger effect = higher value. fluorescence (KMESF) at 10 µM. actives 0.25% (n = 190,000). AID 1776; in the data active = fluorescence above about 89;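 note: glutathione beads carrying GST-tagged Bcl family fusion proteins plus one bare bead set; values are compound well signal with DMSO vehicle wells as background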
Avidin bead fluor – avidin bead compound fluorescence profile. actives 0.38% (n = 220,000). fluorescence (KMESF) at 10 µM. Avidin beads, compound fluorescence 488/530 nm, flow cytometry; stronger effect = higher value; in the data active = fluorescence above about 47
PKD1 kinase inh – blocks activity of human protein kinase D1; AID 797; inhibition, % (test concentration not listed); PKD1 kinase fluorescence polarization assay; actives 0.056% (n = 200,000)
ABCG2 block – inhibitors of human ABCG2 transporter, ABCB1 counter-screen | IgMXP3 cells, JC-1 efflux, flow cytometry | Q9UNQ0 | actives 0.1% (n = 190,000) | inhibition, % at 6.6 µM | AID 1325;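 active = inhibition above 80%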;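 note: 0% = DMSO and 100% = nicardipine control wells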
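Test system: IgMXP3 (ABCG2) plus far-red-tagged CCRF-Adr (ABCB1) cells / Amount: 3 million cells/mL in well / Reagent: JC-1 transporter substrate / Timing: 10 min compound exposure, 25 °C / Signal: flow cytometry, 530 nm JC-1 signal / Read-out: percent efflux inhibition, scaled nicardipine 100% to DMSO 0% / Benchmarks: nicardipine as high control, DMSO as low control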
Starred values were filed as active, the others as inactive; . = not tested or not shown. This excerpt belongs to a sample that is enriched for hits. Cut-off read from the data, not from the text of the source, unless noted: active = inhibition above about 50%; inactive = the rest.

SMILES	ABCB1 block	Lmaj promast	GSH fluor	Avidin bead fluor	PKD1 kinase inh	ABCG2 block
O=C(Nc1cccs1)Nc1c(F)c(F)c(F)c(F)c1F	0	55*	5	13	1	5
Fc1ccc(-n2nnnc2-c2cnc(-c3cccs3)nc2C(F)(F)F)cc1	2	23	25	31	1	15
CS(=O)(=O)N1CC(C(=O)O)Oc2ccc(CC(=O)O)cc21 (centres undefined)	1	-8	11	7	-3	4
C=CCN1C(c2cccc(C(F)(F)F)c2)=CS/C1=C(/C#N)c1nnc(N2CCOCC2)n1-c1ccccc1	0	43	20	5	6	-1
CC(C(=O)N1CCN(Cc2ccc3c(c2)OCO3)CC1)c1ccc([N+](=O)[O-])cc1 (centres undefined)	2	80*	16	8	11	4
CCN=C1SC(CC(=O)NCc2ccccc2)C(=O)N1CC (centres undefined)	0	-6	43	9	-3	0
C/C(=N\NC(=O)C1CCCN(S(=O)(=O)c2ccccc2)C1)c1ccccn1 (centres undefined)	0	99*	39	7	-16	-1
CN(C)c1ccc(CN(C(=O)C2COc3ccccc3O2)C2CCS(=O)(=O)C2)cc1 (centres undefined)	1	4	18	3	-3	1
COc1ccccc1NC(=O)c1ccccc1S(=O)(=O)c1ccccc1[N+](=O)[O-]	1	-3	19	9	-3	8
O=C(CCc1nc2ccccc2c(=O)[nH]1)NC1CCN(Cc2ccccc2)CC1	1	-2	256*	9	1	4
COc1ccc(C(=O)NCC(c2cccnc2)N2CCN(c3ccccc3)CC2)cc1OC (centres undefined)	1	81*	21	4	-6	4
COc1ccc(OC)c(CN2CCCC(C(=O)N3CCCCC3)C2)c1 (centres undefined)	0	6	27	13	-14	-2
CCCOC(=O)c1ccc(NC(=O)C2C3C=CC(O3)C2C(=O)O)cc1 (centres undefined)	0	-9	244*	4	-10	0
Cc1nn(-c2cccc(Cl)c2)c(Cl)c1/C=N/NC(=O)c1cccnc1	1	71*	9	16	4	5
O=C1CCCc2cc3c(cc21)CC1(C3)Cc2cc3c(cc2C1)C(=O)CCC3	.	.	.	7	.	.
COCCn1nnnc1C(c1ccccc1)N1CCN(Cc2ccc3c(c2)OCO3)CC1 (centres undefined)	2	25	18	24	-10	13
COc1ccc(N2CCN(C(CNC(=O)c3ccc4c(c3)OCO4)c3ccco3)CC2)cc1 (centres undefined)	0	5	14	9	1	3
COc1cccc(CNCCO)c1OCc1ccccc1Cl	0	16	11	12	-1	-2
C=CCn1c(C)cc(-c2csc(NC)n2)c1C	1	96*	16	20	1	2
O=C(CN=C1NC(=O)C(c2ccccc2)(c2ccccc2)N1)NCc1ccc(F)cc1	1	-2	19	15	1	13
O=C(CSc1nc(N2CCCCC2)nc(N2CCCCC2)n1)N1CCc2ccccc21	1	-3	14	8	1	33
COC(=O)c1sc(-c2cccs2)cc1N	.	.	.	50*	.	.
CCOC(=O)C1=C(C)C(c2ccccc2OC)NC(=S)N1 (centres undefined)	1	-1	13	16	-1	2
Cc1oc(CN2CCOCC2)cc1C(=O)O	0	-4	24	9	6	1
Cc1ccccc1Cn1c(CN2CCc3ccccc3C2)nc2c1c(=O)n(C)c(=O)n2C	5	81*	25	42	-1	18
Cc1cccc(N2CCN(C(=O)C(NS(=O)(=O)c3cccs3)c3ccccc3)CC2)c1C (centres undefined)	3	62*	11	19	3	5
O=S(=O)(Nc1ccc(O)c(Sc2nc3ccccc3s2)c1)c1ccc(F)cc1	0	35	7	15	-3	-2
O=C(COC(=O)CCSc1ccc(Cl)cc1)NCc1ccc(Cl)cc1	0	-5	13	6	-8	10
COc1ccc(CN(C)CCc2ccccn2)cc1OC	0	5	19	.	4	1
COc1ccc(O)c(C(=O)C2c3ccccc3C(=O)N2c2ccc(C)cc2)c1 (centres undefined)	.	.	.	23	.	.
